# Entries after “also recorded” stand apart in the source; their conditions may differ.
# Experiments:
# [1] = target: SARS-CoV-2 3CL main protease (MBP-tagged) (Severe acute respiratory syndrome coronavirus 2, UniProt P0DTD1); format: biochemical; conditions: increasing concentrations
# Calu-3 cells = assay: Lipidomic analysis of Calu-3 cells after MβCD treatment; format: cell-based; conditions: increasing concentrations, 2 h
# In short: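 Calu-3 cells were seeded at 3 million/well and treated with 0, 0.6 or 2.5 mM test compound for 2 h at 37 °C and 5 % CO2. Plasma membrane lipid composition was then measured by lipidomics.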
# [2] = test system: SARS-CoV-2 NanoLuc replicative competent reporter virus; design: species or system golden Syrian hamsters; conditions: hamster, in vivo
substance,measurement,setting,value
Methyl-β-cyclodextrin [MβCD],Inhibition of M^pro activity (in words),[1],did not show activity
same,Effect on phosphatidylcholine (in words),Calu-3 cells,did not affect phosphatidylcholine
same,Nanoluciferase signal in nasal turbinates and lungs (in words),[2],no nanoluciferase signal was detected; also recorded: no sign of infection was detected

# From paper PMC10247892 (Biomedicine & Pharmacotherapy, 2023)
